Test results as given in ChEMBL document CHEMBL3286133, “Synthesis, biological evaluation and molecular docking studies of trans-indole-3-acrylamide derivatives, a new class of tubulin polymerization inhibitors” (Bioorg Med Chem, 2014).
pIC50: −log10 of the molar value. The source made the active and inactive calls. The rule behind the calls is not given here.

Assays:
[1] = system: HeLa; test: Cell cycle arrest in human HeLa cells assessed as decrease in accumulation at G1 phase at 0 to 30 uM for 24 hrs by flow cytometry; type: functional, cell-based
Procedure, shortened: (§1)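 DNA-content flow cytometry. 5×10⁵ HeLa or HL-60 cells were treated 24 h at a range of concentrations. Cells were fixed in ice-cold 70% ethanol, lysed in buffer with RNase A and 0.1% Triton X-100, and stained with PI. Phase distribution was taken from DNA histograms. Means of three independent experiments.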

[2] = system: HeLa; test: Antiproliferative activity against human HeLa cells after 48 hrs by MTT assay; type: functional, cell-based
[3] = system: MDA-MB-231; test: Antiproliferative activity against human MDA-MB-231 cells after 48 hrs by MTT assay; type: functional, cell-based; settings: MDA-MB-231, 48 h
Procedure, shortened: (§2)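 MTT viability assay. HL-60 and Raji were grown in RPMI-1640 and MCF7/MDA-MB-231 in DMEM, all with 10% FBS, at 37 °C under 5% CO₂. Cells were seeded at 10,000/well, held overnight in 1% FBS medium, then exposed 48 h to 0.1–125 µM. Solvent control was 0.1% DMSO. MTT was 0.5 mg/mL for 4 h, formazan was dissolved in DMSO, and absorbance read at 570 nm. Quadruplicates; IC50 taken from concentration–response curves.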

[4] = system: MCF7; test: Antiproliferative activity against human MCF7 cells after 48 hrs by MTT assay; type: functional, cell-based; settings: MCF7, 48 h; procedure, shortened: as §2
[5] = system: Raji; test: Antiproliferative activity against human Raji cells after 48 hrs by MTT assay; type: functional, cell-based; procedure, shortened: as §2
[6] = system: HL-60; test: Antiproliferative activity against human HL60 cells after 48 hrs by MTT assay; type: functional, cell-based; settings: HL-60, 48 h; procedure, shortened: as §2
[7] = target: T1, Tubulin (Bos taurus) (UniProt Q6B856+Q862L2+Q862F3); test: Displacement of [3H]colchicine from bovine brain tubulin at 50 uM after 10 mins by liquid scintillation counting
Procedure, shortened: (§3)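 [³H]colchicine binding in 0.1 mL. Bovine brain tubulin 1.0 µM, [³H]colchicine 5.0 µM, 1.0 M glutamate, 5% DMSO, inhibitor at 5 or 50 µM; 10 min at 37 °C. Reactions were stopped with ice-cold water and filtered through two stacked DEAE-cellulose filters, which were washed with cold water. Bound label was counted by liquid scintillation.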

[8] = target: T1, Tubulin (Bos taurus); test: Displacement of [3H]colchicine from bovine brain tubulin at 5 uM after 10 mins by liquid scintillation counting; procedure, shortened: as §3
[9] = system: HL-60; test: Cell cycle arrest in human HL60 cells assessed as increase in accumulation at G2/M phase for 24 hrs by flow cytometry; type: functional, cell-based; procedure, shortened: as §1
[10] = system: HeLa; test: Cell cycle arrest in human HeLa cells assessed as increase in accumulation at G2/M phase for 24 hrs by flow cytometry; type: functional, cell-based; procedure, shortened: as §1
[11] = system: HL-60; test: Cell cycle arrest in human HL60 cells assessed as decrease in accumulation at G1 phase at 0 to 30 uM for 24 hrs by flow cytometry; type: functional, cell-based; procedure, shortened: as §1
[12] = system: HL-60; test: Cell cycle arrest in human HL60 cells assessed as increase in accumulation at G2/M phase at 10 uM for 24 hrs by flow cytometry; type: functional; settings: in the assay text read “at 15 to 30 uM” for “at 10 uM”; procedure, shortened: as §1
[13] = system: HeLa; test: Cell cycle arrest in human HeLa cells assessed as increase in accumulation at G2/M phase at 10 uM for 24 hrs by flow cytometry; type: functional; settings: in the assay text read “at 15 to 30 uM” for “at 10 uM”; procedure, shortened: as §1
[14] = system: HeLa; test: Induction of apoptosis in human HeLa cells assessed as increase in number of early apoptotic cells for 24 and 48 hrs by annexin-V/propidium-iodide staining based flow cytometry; type: functional, cell-based
Procedure, shortened: (§4)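 Annexin-V-FITC/PI double staining with flow cytometry on HL-60 and HeLa cells after 24 or 48 h of treatment. Excitation 488 nm; emission 525 nm (FITC) and 585 nm (PI). Early apoptotic cells scored as annexin-V+/PI−, late apoptotic as annexin-V+/PI+. Means of three independent experiments.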

[15] = system: HeLa; test: Induction of apoptosis in human HeLa cells assessed as increase in number of late apoptotic cells for 24 and 48 hrs by annexin-V/propidium-iodide staining based flow cytometry; type: functional, cell-based; procedure, shortened: as §4
[16] = system: HeLa; test: Induction of apoptosis in human HeLa cells assessed as increase in number of early apoptotic cells at 1 and 10 uM hrs by annexin-V/propidium-iodide staining based flow cytometry; type: functional, cell-based; settings: TDE = time-dependent effect; procedure, shortened: as §4
[17] = system: HeLa; test: Induction of apoptosis in human HeLa cells assessed as increase in number of late apoptotic cells at 1 and 10 uM hrs by annexin-V/propidium-iodide staining based flow cytometry; type: functional, cell-based; settings: TDE = time-dependent effect; procedure, shortened: as §4
[18] = system: HL-60; test: Induction of apoptosis in human HL60 cells assessed as increase in number of early apoptotic cells for 24 and 48 hrs by annexin-V/propidium-iodide staining based flow cytometry; type: functional, cell-based; procedure, shortened: as §4
[19] = system: HL-60; test: Induction of apoptosis in human HL60 cells assessed as increase in number of late apoptotic cells for 24 and 48 hrs by annexin-V/propidium-iodide staining based flow cytometry; type: functional, cell-based; procedure, shortened: as §4
[20] = system: HL-60; test: Induction of apoptosis in human HL60 cells assessed as increase in number of late apoptotic cells at 1 and 10 uM by annexin-V/propidium-iodide staining based flow cytometry; type: functional, cell-based; settings: TDE = time-dependent effect; procedure, shortened: as §4
[21] = system: HL-60; test: Induction of apoptosis in human HL60 cells assessed as increase in number of early apoptotic cells at 1 and 10 uM by annexin-V/propidium-iodide staining based flow cytometry; type: functional, cell-based; settings: TDE = time-dependent effect; procedure, shortened: as §4
[22] = system: HL-60; test: Induction of apoptosis in human HL60 cells assessed as increase in cleaved caspase-3 level at 1 to 10 uM after 24 to 48 hrs by western blot analysis; type: functional, cell-based
Procedure, shortened: (§5)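 Western blot on HL-60 cells exposed for the indicated times. Lysates were cleared at 15000 × g, 4 °C; 20 µg protein was run on 7.5–15% SDS-PAGE and transferred to PVDF. Blocking in 5% BSA for 2 h, then caspase-3 and PARP antibodies overnight at 4 °C and peroxidase secondary for 60 min. ECL detection; β-actin reprobe as loading control.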

[23] = system: HL-60; test: Induction of apoptosis in human HL60 cells assessed as increase in cleaved PARP level at 1 to 10 uM after 24 to 48 hrs by western blot analysis; type: functional, cell-based; procedure, shortened: as §5
[24] = system: HL-60; test: Cell cycle arrest in human HL60 cells assessed as decrease in accumulation at S phase at 0 to 30 uM for 24 hrs by flow cytometry; type: functional, cell-based; procedure, shortened: as §1
[25] = system: HeLa; test: Cell cycle arrest in human HeLa cells assessed as decrease in accumulation at S phase at 0 to 30 uM for 24 hrs by flow cytometry; type: functional, cell-based; procedure, shortened: as §1
[26] = target: Tubulin (Bos taurus, UniProt Q6B856+Q862L2+Q862F3); test: Inhibition of bovine brain tubulin polymerization after 20 mins by spectrophotometry

Structure (SMILES)	pIC50 [2]	pIC50 [3]	pIC50 [4]	pIC50 [5]	pIC50 [6]	inhibition [7]	IC50 [26]	also measured
COc1cc(NC(=O)/C=C/c2c[nH]c3ccccc23)cc(OC)c1OC	4.63	< 4.00	4.44	5.02	5.29	50%	17 µM	Activity [1]: Active; inhibition [8]: 11%; Activity [9]: Dose-dependent effect; Activity [10]: Dose-dependent effect; Activity [11]: Active; Activity [12]: 60%; Activity [13]: > 80%; Activity [14]: Dose-dependent effect; Activity [15]: Dose-dependent effect; Activity [16]: tde; Activity [17]: tde; Activity [18]: Dose-dependent effect; Activity [19]: Dose-dependent effect; Activity [20]: tde; Activity [21]: tde; Activity [22]: Active; Activity [23]: Active; Activity [24]: Active; Activity [25]: Active
COc1cc(CNC(=O)/C=C/c2c[nH]c3ccccc23)ccc1O	< 4.00	< 4.00	< 4.00	4.48	< 4.00	14%	> 40 µM	–
COc1cc(OC)c(NC(=O)/C=C/c2c[nH]c3ccccc23)c(OC)c1	< 4.00	< 4.00	< 4.00	< 4.00	< 4.00	11%	> 40 µM	–
COc1ccc(OC)c(NC(=O)/C=C/c2c[nH]c3ccccc23)c1	< 4.00	< 4.00	< 4.00	4.64	5.00	15%	> 40 µM	–
COc1ccc(CNC(=O)/C=C/c2c[nH]c3ccccc23)c(OC)c1	< 4.00	< 4.00	< 4.00	< 4.00	< 4.00	–	> 40 µM	–
COc1ccc(NC(=O)/C=C/c2c[nH]c3ccccc23)c(OC)c1	< 4.00	< 4.00	< 4.00	4.65	4.75	13%	> 40 µM	–
COc1ccc(OC)c(CNC(=O)/C=C/c2c[nH]c3ccccc23)c1	< 4.00	< 4.00	< 4.00	< 4.00	< 4.00	23%	> 40 µM	–
COc1cccc(CNC(=O)/C=C/c2c[nH]c3ccccc23)c1OC	4.44	< 4.00	< 4.00	< 4.00	< 4.00	12%	> 40 µM	–
COc1ccc(NC(=O)/C=C/c2c[nH]c3ccccc23)cc1OC	4.50	< 4.00	< 4.00	4.99	5.21	11%	> 40 µM	–
COc1cc(NC(=O)/C=C/c2c[nH]c3ccccc23)cc(OC)c1	< 4.00	< 4.00	< 4.00	5.03	5.15	26%	> 40 µM	–
COc1ccc(CNC(=O)/C=C/c2c[nH]c3ccccc23)cc1OC	< 4.00	< 4.00	< 4.00	< 4.00	< 4.00	13%	> 40 µM	–
